Experimental data gathered from unrelated publications.
Compare with care: the assays were run in different laboratories.
Cell line: MV4-11
Effect on: cell growth or viability

SMILES | assay | setting | quantity | value
c1ccc(Oc2ccc(Nc3ccc4ncc(OCC5CCNCC5)nc4c3)cc2)cc1 | XTT | 7 days | EC50 | 880 nM
O=C(NO)c1ccc(Cn2cnc3c(Nc4cccc([N+](=O)[O-])c4)ncnc32)cc1 | MTT | 72 h | IC50 | 280 nM
Cc1n[nH]c2ccc3nc(-c4ccc(C(=O)NCCN(C)C)nc4)c4c(c3c12)CCCCC4 | resazurin | 72 h | GI50 | 181 nM
Cc1cc2c(C(=O)O)cccc2n1-c1nc2c(c(NCc3ccccc3)n1)CCCN2 |  | 72 h | IC50 | 800 nM
c1cc(N2CCCCC2)ccc1Nc1cc2ncc(OCC3CCNCC3)nc2cc1-c1ccc(N2CCCCC2)cc1 | XTT | 7 days | EC50 | 3000 nM
CC(C)Cc1ccc([C@H](C)C(=O)O)cc1 | MTT | 72 h | IC50 | 277000 nM
O=C(NO)c1ccc(Cn2cnc3c(Nc4ccc(F)c(Cl)c4)ncnc32)cc1 | MTT | 72 h | IC50 | 1140 nM
O=C(NCC1CC1)c1ccc(-c2nc3ccc4[nH]ncc4c3c3c2CCCC3)cc1 | resazurin | 72 h | GI50 | > 10000 nM
Nc1ccccc1NC(=O)c1ccc(Cn2cnc3c(Nc4ccc(Br)cc4F)ncnc32)cc1 | MTT | 72 h | IC50 | 280 nM
Cc1cc2c(C(N)=O)cccc2n1-c1nc2c(c(NCc3ccccc3)n1)CCCN2 |  | 72 h | IC50 | 300 nM
Cc1n[nH]c2ccc3nc(-c4ccc(C(=O)NCCN(C)C)cc4)c4c(c3c12)CCC(C)(C)C4 | resazurin | 72 h | GI50 | 223 nM
Fc1ccc(Oc2ccc(Nc3ccc4ncc(OCC5CCNCC5)nc4c3)cc2)cc1 | XTT | 7 days | EC50 | 960 nM
COc1ccc(Nc2ncnc3c2ncn3Cc2ccc(C(=O)Nc3ccccc3N)cc2)cc1 | MTT | 72 h | IC50 | 720 nM
Cc1n[nH]c2ccc3nc(-c4ccc(C(=O)NCCN(C)C)cn4)c4c(c3c12)CCCCC4 | resazurin | 72 h | GI50 | 132 nM
c1ccc(COc2ccc(Nc3ccc4ncc(OCC5CCNCC5)nc4c3)cc2)cc1 | XTT | 7 days | EC50 | 840 nM
COc1cc(-c2cc(C(C)=O)n3ccccc23)c(OC)cc1Cn1ccnc1 | ATP luminescence |  | IC50 | 70 nM
